Assay results: ChEMBL document CHEMBL5030548, “Blockade of GRTH/DDX25 Phosphorylation by Cyclic Peptides Provides an Avenue for Developing a Nonhormonal Male Contraceptive” (J Med Chem, 2021)
Activity calls are given as the source filed them. No cut-off for these calls is given here. Where a SMILES comes first, the peptide text is derived from it. [ ]: non-standard residue; d: D form. The star is where a group is joined. FITC = O=C1OC2(c3ccc(O)cc3Oc3cc(O)ccc32)c2ccc(NC(=S)*)cc21; 2Nal = N[C@@H](Cc1ccc2ccccc2c1)C(=O)O; AEEA = NCCOCCOCC(=O)O

Experiments:
[1] = system: COS-1; assay: Inhibition of GRTH phosphorylation (unknown origin) expressed in COS-1 cells assessed as reduction in pGRTH protein level at 5 to 100 uM measured after 16 hrs by western blot analysis; format: cell-based; details: Homo sapiens, dose 5-100 µM
In short: (§1)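 COS-1 cells stably expressing human GRTH-V5-His at ~90% confluence. Peptides dissolved in water and given at 5, 20, 60 or 100 μM for 16 h, or at 100 μM for 4, 8, 16 or 24 h. 30 μg protein per sample was blotted with a rabbit phospho-T239-specific GRTH antibody. 61 kDa pGRTH band normalized to β-actin; three independent experiments; ANOVA with Tukey test.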

[2] = Drug uptake in nucleus of African green monkey COS-1 cells assessed as compound accumulation in nucleus at 20 uM incubated for 4 hrs in presence of FITC-labelled peptide by DAPI staining based inverted phase contrast fluorescence microscope analysis; format: ADME, subcellular; details: chlorocebus aethiops, cos-1, 4 h
In short: (§2)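 Stable GRTH-expressing COS-1 cells grown overnight on coverslips, then given 20 μM FITC-tagged peptide for 4 h. After PBS wash they were fixed in 50% then 100% methanol, 1 min each, and mounted with DAPI. Green signal in cytoplasm and nucleus was viewed by inverted fluorescence microscopy.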

[3] = Drug uptake in mouse seminiferous tubule of testis at 100 uM incubated for 16 hrs by immunofluorescence microscopic analysis; format: ADME, tissue-based; details: in vitro
In short: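 Seminiferous tubules from decapsulated testes of 90-day-old mice were segmented and placed in medium 199. After 4 h, 100 μM FITC-tagged peptide was added for 16 h. Tubules were PBS-washed, mounted with antifade and imaged by fluorescence microscopy.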

[4] = Drug uptake in cytoplasm of African green monkey COS-1 cells assessed as compound accumulation in cytoplasm at 20 uM incubated for 4 hrs in presence of FITC-labelled peptide by DAPI staining based inverted phase contrast fluorescence microscope analysis; format: ADME, subcellular; details: chlorocebus aethiops, cos-1, 4 h; in short: as §2
[5] = species on record: Mus musculus; assay: Inhibition of GRTH phosphorylation in mouse seminiferous tubule of testis assessed as reduction in pGRTH protein level at 100 uM measured after 16 hrs by western blot analysis; format: tissue-based
In short: (§3)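 Seminiferous tubules from adult mice (90 days old) in medium 199, 4 h, then 100 μM peptide for 16 h. Lysates were blotted with phospho-specific GRTH antibody. pGRTH band normalized to β-actin and compared with untreated tubules; n = 3.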

[6] = system: COS-1; assay: Binding affinity to GRTH (unknown origin) expressed in COS-1 cell lysate assessed as thermostabilization of protein at 40 uM incubated for 16 hrs followed by heating at 40 to 70 degree C for 3 mins by CETSA based western blot analysis; format: subcellular; details: Homo sapiens
In short: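 Lysate of COS-1 cells stably carrying human GRTH-V5-His, made with protease/phosphatase inhibitor and cleared by centrifugation, then diluted in lysis buffer. Peptide added to 40 μM and rotated 16 h at 4 °C. Aliquots were heated 3 min at 40–70 °C and cooled 3 min at room temperature, then spun. Soluble non-phospho GRTH was read by western blot; 40 °C sample served as reference; n = 3.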

[7] = system: COS-1; assay: Inhibition of PKA-induced GRTH phosphorylation (unknown origin) expressed in COS-1 cells at 100 uM stimulated with PKA for 24 hrs followed by peptide addition and incubated overnight by Western blot analysis; format: cell-based; details: Homo sapiens
In short: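 Stable GRTH COS-1 cells at 0.3 × 10^6/well were transfected with PKAα catalytic subunit plasmid (3 μg/well), or with empty plasmid, and grown 24 h. Peptide was then added at 100 μM overnight at 37 °C. pGRTH was detected by western blot with phospho-specific antibody (1:1000) and normalized to β-actin; three experiments.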

[8] = system: COS-1; assay: Binding affinity to mCherry labelled GRTH (unknown origin) expressed in COS-1 cells assessed as increase in fluorescence intensity of donor peptide FITC in bleached region at 15 uM followed by acceptor photobleaching measured after 16 hrs by inverted microscope based live cell imaging analysis; details: Homo sapiens
In short: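 COS-1 cells carrying an mCherry-human GRTH fusion, in glass-bottom dishes, exposed to 15 μM FITC-labelled peptide for 16 h, then imaged live. mCherry was excited at 561 nm and FITC at 488 nm (emission 500–550 nm). ROIs were bleached in the acceptor channel at 514 nm, 100% power, 10 iterations. FRET efficiency E% = 100 × (FITC postbleach − FITC prebleach)/FITC postbleach.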

[9] = system: COS-1; assay: Inhibition of GRTH phosphorylation (unknown origin) expressed in COS-1 cells assessed as reduction in pGRTH protein level measured after 16 hrs by western blot analysis; format: cell-based; details: Homo sapiens; in short: as §1
[10] = system: COS-1; assay: Inhibition of GRTH phosphorylation (unknown origin) expressed in COS-1 cells assessed as reduction in pGRTH protein level at 100 uM measured after 24 hrs by western blot analysis; format: cell-based; details: Homo sapiens; in short: as §1
[11] = system: COS-1; assay: Inhibition of GRTH phosphorylation (unknown origin) expressed in COS-1 cells assessed as reduction in pGRTH protein level at 100 uM measured after 16 to 24 hrs by western blot analysis; format: cell-based; details: Homo sapiens, time 16-24 hrs; in short: as §1
[12] = system: COS-1; assay: Cytotoxicity against African green monkey COS-1 cell assessed as reduction in cell viability incubated for 24 hrs by CellTiter 96 non-radioactive cell proliferation assay; format: cell-based; details: Chlorocebus aethiops, COS-1, 24 h
In short: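 COS-1 cells stably expressing human GRTH, seeded at 0.01 × 10^6/well and left 16 h. Peptides at 10, 50, 100, 250 and 500 μM for 24 h at 37 °C with 5% CO2. Tetrazolium dye was then added for 4 h, reaction stopped, absorbance read at 570 nm. Viability taken as % of control OD; IC50 by linear regression of dose–response.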

[13] = system: COS-1; assay: Inhibition of GRTH phosphorylation (unknown origin) expressed in COS-1 cells assessed as reduction in pGRTH protein level at 100 uM measured after 8 to 16 hrs by western blot analysis; format: cell-based; details: Homo sapiens, time 8-16 hrs; in short: as §1
[14] = species on record: Mus musculus; assay: Inhibition of GRTH phosphorylation in mouse seminiferous tubule of testis assessed as reduction in pGRTH protein level at 100 uM measured after 16 hrs by western blot analysis relative to control; format: tissue-based; in short: as §3

Row | Compound | inhibition [1] | Drug uptake [2] | Drug uptake [3] | Drug uptake [4] | inhibition [5] | Activity [6] | inhibition [7] | Activity [8] | inhibition [9] | inhibition [10] | inhibition [11] | IC50 [12] [µM] | inhibition [13] | inhibition [14] [%]
1 | N=C(N)NCCC[C@H](NC(=O)CNC(=O)[C@H](Cc1ccc2ccccc2c1)NC(=O)[C@@H](N)Cc1ccccc1)C(=O)N[C@@H](CCCNC(=N)N)C(=O)N[C@@H](CCCNC(=N)N)C(=O)N[C@@H](CCCCNC(=S)Nc1ccc2c(c1)C(=O)OC21c2ccc(O)cc2Oc2cc(O)ccc21)C(=O)NCCOCCOCC(=O)O (H-F[2Nal]GRRRK(FITC)[AEEA]-OH) | inactive | Not Active | Active | Not Active | inactive |  |  |  |  |  |  |  |  | 
2 | O=C(O)CC[C@@H]1NC(=O)CNC(=O)[C@H](Cc2ccc3ccccc3c2)NC(=O)[C@H](Cc2ccccc2)NC(=O)COCCOCCNC(=O)[C@H](CCCCNC(=S)Nc2ccc3c(c2)C(=O)OC32c3ccc(O)cc3Oc3cc(O)ccc32)NC(=O)[C@H](CCC(=O)O)NC(=O)[C@H](CCC(=O)O)NC1=O (cyclo([2Nal]GEEEK(FITC)[AEEA]F)) | inactive | Active | Active | Active | inactive | inactive | inactive | inactive |  |  |  |  |  | 
3 | N=C(N)NCCC[C@@H]1NC(=O)CNC(=O)[C@H](Cc2ccc3ccccc3c2)NC(=O)[C@H](Cc2ccccc2)NC(=O)COCCOCCNC(=O)CNC(=O)[C@H](CCCNC(=N)N)NC(=O)[C@H](CCCNC(=N)N)NC1=O (cyclo([2Nal]GRRRG[AEEA]F)) |  |  |  |  |  |  |  |  | Dose-Dependent Effect | Active | Active | 392 |  | 
4 | N=C(N)NCCC[C@@H]1NC(=O)CNC(=O)[C@H](Cc2ccc3ccccc3c2)NC(=O)[C@H](Cc2ccccc2)NC(=O)COCCOCCNC(=O)[C@H](CCCCNC(=S)Nc2ccc3c(c2)C(=O)OC32c3ccc(O)cc3Oc3cc(O)ccc32)NC(=O)[C@H](CCCNC(=N)N)NC(=O)[C@H](CCCNC(=N)N)NC1=O (cyclo([2Nal]GRRRK(FITC)[AEEA]F)) |  | Active | Active | Active |  | Active | Active | Active | Dose-Dependent Effect | Active |  | 312 | Active | 
5 | N=C(N)NCCC[C@@H]1NC(=O)CNC(=O)[C@H](Cc2ccc3ccccc3c2)NC(=O)[C@H](Cc2ccccc2)NC(=O)COCCOCCNC(=O)[C@@H](CCCCNC(=S)Nc2ccc3c(c2)C(=O)OC32c3ccc(O)cc3Oc3cc(O)ccc32)NC(=O)[C@H](CCCNC(=N)N)NC(=O)[C@H](CCCNC(=N)N)NC1=O (cyclo([2Nal]GRRR[dK](FITC)[AEEA]F)) |  | Active | Active | Active |  | Active | Active | Active | Dose-Dependent Effect | inactive |  | 333 | Active | 60
6 | N=C(N)NCCC[C@@H]1NC(=O)CNC(=O)CNC(=O)CNC(=O)COCCOCCNC(=O)[C@H](CCCCNC(=S)Nc2ccc3c(c2)C(=O)OC32c3ccc(O)cc3Oc3cc(O)ccc32)NC(=O)[C@H](CCCNC(=N)N)NC(=O)[C@H](CCCNC(=N)N)NC1=O (cyclo([AEEA]GGGRRRK(FITC))) | inactive | Active | Active | Active | inactive |  |  |  |  |  |  |  |  | 
